What was measured:
[1] = system: Ab ATCC 19606; settings: broth microdilution, mass basis; data with * ref [21]; cited from earlier work
[2] = system: P. aeruginosa ATCC 27853; test: Disk diffusion assay; format: cell-based; settings: Pa ATCC 27853, 20 μg on blank disc (Ø = 0.6 cm), 24 h
Summary of the method: (§1)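 The test compound (20 µg) was loaded onto a blank 0.6 cm disc and placed on an agar plate inoculated with the bacterium. The plate was incubated for 24 h, and the diameter of the bacteria-free zone around the disc was measured in cm. Saline was included as a control.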

[3] = system: A. baumannii ATCC 19606; test: Disk diffusion assay; format: cell-based; settings: Ab ATCC 19606, 20 μg on blank disc (Ø = 0.6 cm), 24 h
Summary of the method: as §1

[4] = system: A. baumannii ATCC 19606; test: Time-kill study; format: cell-based; settings: 4 × MIC (mass based; higher value where MIC is a range)

## colistin
[1]
  Minimum inhibitory concentration against Ab ATCC 19606 (MIC): 1* mg/L
[2]
  Diameter of Zone of Inhibition (ZOI): 1.8 cm
[3]
  Diameter of Zone of Inhibition (ZOI): 1.8 cm

## colistin methanesulfonate [CMS]
[1]
  Minimum inhibitory concentration against Ab ATCC 19606 (MIC): 16* mg/L
[4]
  Time to inhibit the growth of bacteria to levels approaching the detection limit: around 6 h
[2]
  Diameter of Zone of Inhibition (ZOI): 1.7 cm
[3]
  Diameter of Zone of Inhibition (ZOI): 1.8 cm
